A selection: hits, their analogues and other compounds. The true share with any hit is near 3.6%.
T cruzi inh = T. cruzi replication inhibition | hit rate 1.4% among 300,000 | AID 1885 | T. cruzi beta-gal in NIH3T3, luminescence, 90 h | inhibition, % (concentration not given with the values);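 active = mean inhibition across valid replicates above about 55%, limit read from the data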;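 also: signal also drops with host cell toxicity which is not excluded here; 0% = plate median of DMSO wells and 100% = zero luminescence signal; higher percent means less beta-gal luminescence so fewer parasites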
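System: NIH/3T3 fibroblasts plus reporter T. cruzi. Medium: DMEM plus 2% FBS. Probe or stimulus: 5000 reporter trypomastigotes per well. Compound: single 50 nL compound addition per well in DMSO. Incubation: co-culture of at least 90 h after 3 h attachment. Detection: GalScreen β-gal luminescence, detergent lysis, 60 min. Evaluation: parasite load inhibition, %.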
CSC inhib = blocks cancer stem cells; hit rate 1.1% among 300,000; inhibition, % at 7.5 µM; cancer stem cell-like cells viability, luminescence; in the data active = inhibition above about 75%; tested in HMLE shEcad cells
HIF activator = HIF pathway transcriptional activation | U2OS HRE-luciferase reporter, luminescence; normalized: DMSO 0%, desferrioxamine 100% | activation, % at 7.5 µM (by protocol) | hit rate 0.32% among 300,000 | AID 1910;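 active = mean activation of at least 10% of the iron chelator positive control signal, with at least half of replicates also reaching 10%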
Beta cell apopt = blocks beta cell apoptosis. protection from apoptosis, % (test concentration not listed). AID 435005. hit rate 0.8% among 300,000. INS-1E cytokine-induced death, ATP luminescence, 48 h; percent of positive-control rescue, neutral wells zero;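 active = Every replicate reaches about 75%, or at least half do and their mean reaches it too, limit read from the data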;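 also: 0% = cytokine-treated negative control wells and 100% = positive control rescue; higher means more ATP so stronger rescue from cytokine killing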
PfHsp90 yeast 2 = reduces growth (ATP signal) of yeast expressing P. falciparum Hsp90; S. cerevisiae expressing PfHsp90, BacTiter-Glo ATP, 48 h; yeast lacking PDR1 and PDR3 efflux regulators; inhibition, % at 9.4 µM; hit rate 0.32% among 310,000;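 active = every replicate shows inhibition above about 80%, whatever the replicate mean, limit read from the data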;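 also: 0% = DMSO neutral controls and 100% = 20 µM radicicol positive controls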
SKKanGAS inh = blocks kanamycin growth of S. pyogenes SKKanGAS strain | hit rate 1.3% among 300,000 | BacTiter-Glo, 6 h | AID 1662 | inhibition, % at 7.5 µM;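 active = mean replicate score, as percent of positive control median, at least 50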;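 also: strain carries kanamycin resistance gene driven by streptokinase promoter and grows in 40 µg/ml kanamycin; loss of luminescence reflects streptokinase promoter inhibition or plain growth inhibition; 0% = median of DMSO wells and 100% = positive control at its reference dose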
The depositor's hits bear a star.

Screening Cc1cc(-n2c(SCC(=O)Nc3ccc(F)c(F)c3)nc3n[nH]c(C)c3c2=N)ccc1Cl returned T cruzi inh 15.8, CSC inhib 68.4, HIF activator -3.1, Beta cell apopt 76.2*, PfHsp90 yeast 2 -15.6 and SKKanGAS inh 19.0.
For O=c1c2cc(Br)ccc2nc(-c2ccc(Cl)cc2)n1O the results were T cruzi inh -22.1, CSC inhib 23.7, HIF activator 0.4, Beta cell apopt 5.5, PfHsp90 yeast 2 16.3 and SKKanGAS inh 89.2*.
Screening CN(CC(=O)Nc1ccc(Cl)c(C(F)(F)F)c1)C(=O)c1cn2ccccc2n1 returned T cruzi inh -2.8, CSC inhib 14.2, HIF activator 0.4, Beta cell apopt 1.1, PfHsp90 yeast 2 6.8 and SKKanGAS inh 0.6.
`CCCCNC(=O)c1cc(-c2ccc(OC)cc2)on1` gave T cruzi inh -1.5, CSC inhib -4.1, HIF activator 4.9, Beta cell apopt 6.3 and SKKanGAS inh 3.6.
`O=C(N/N=C/c1cc([N+](=O)[O-])ccc1O)c1cccc(N2CCCC2=O)c1` gave T cruzi inh -9.7, CSC inhib -7.5, HIF activator 1.7, Beta cell apopt 1.4, PfHsp90 yeast 2 -24.6 and SKKanGAS inh 55.4*.
`COc1ccc(NC(=O)CC2C(=O)N(CCc3ccccc3)C(=S)N2Cc2cccnc2)cc1` (centres undefined) gave T cruzi inh 63.1*, CSC inhib 20.7, HIF activator -0.4, Beta cell apopt 6.6, PfHsp90 yeast 2 -23.0 and SKKanGAS inh -6.4.
For Cc1ccc2c(c1)Oc1ccc(NC(=O)CCCl)cc1C(=O)N2 the results were T cruzi inh -69.4, CSC inhib 92.4*, HIF activator -0.3, Beta cell apopt -1.6, PfHsp90 yeast 2 10.6 and SKKanGAS inh 8.2.
For CCN(CC)S(=O)(=O)c1ccc(Oc2ccc(S(=O)(=O)N(CC)CC)cc2)cc1 the results were T cruzi inh 6.7, CSC inhib -0.1, HIF activator 0.6, Beta cell apopt 112.6* and SKKanGAS inh 7.5.
COC(=O)c1ccc(C(=O)OC)c(NC(=O)CN(C)Cc2ccccc2)c1 was read as T cruzi inh 24.8, CSC inhib -2.4, HIF activator -0.4, Beta cell apopt -6.3, PfHsp90 yeast 2 4.3 and SKKanGAS inh 11.5.
For COc1ccc2c(c1)c(CC(=O)Nc1nnc(C3CC3)s1)c(C)n2C(=O)c1ccc(Cl)cc1 the results were T cruzi inh 56.7*, HIF activator 7.3, Beta cell apopt 15.0, PfHsp90 yeast 2 -30.6 and SKKanGAS inh 10.3.
Screening Cc1cc(C(=O)N/N=C/c2cc(Br)ccc2OC(=O)c2ccccc2Cl)n[nH]1 returned T cruzi inh 51.7, HIF activator -0.1, PfHsp90 yeast 2 1.8 and SKKanGAS inh 16.7.
For CCCn1c2ccccc2c2cnn(CC(=O)NC3CCC(C)CC3)c(=O)c21 (centres undefined) the results were T cruzi inh -3.4, CSC inhib -17.7, HIF activator 0.4, Beta cell apopt 0.6, PfHsp90 yeast 2 4.2 and SKKanGAS inh -9.7.
For Cc1nn(CC(=O)NCCCN2C(C)CCCC2C)c(=O)c2cc3occc3n12 (centres undefined) the results were T cruzi inh 24.5, CSC inhib -12.1, HIF activator -0.5, Beta cell apopt -8.4, PfHsp90 yeast 2 14.6 and SKKanGAS inh -2.1.
`COc1cc(/C=N/NC(=O)CN2CCCCC2)ccc1OCc1ccc(Br)cc1` gave T cruzi inh -10.6, CSC inhib 3.9, HIF activator 2.3, Beta cell apopt -0.7, PfHsp90 yeast 2 -8.9 and SKKanGAS inh -2.8.
`NC(=O)c1ccnc2c(O)cccc12` gave CSC inhib -4.6 and Beta cell apopt -17.8.
For Cc1oc(-c2ccccc2)nc1Cn1cccc1C1=NC(c2ccccc2)CO1 (centres undefined) the results were T cruzi inh 8.9, CSC inhib 36.9, HIF activator -0.5, Beta cell apopt 5.8, PfHsp90 yeast 2 -6.8 and SKKanGAS inh 69.0*.
For CC(C)Oc1ccc(C(=O)Nc2ccc(Cl)c(S(=O)(=O)Nc3ccc(Cl)cc3)c2)cc1 the results were T cruzi inh 36.6, CSC inhib 2.3, HIF activator -0.4, Beta cell apopt 6.6, PfHsp90 yeast 2 -9.6 and SKKanGAS inh 110.2*.
`CCOc1ccc(C(=O)NC(=S)Nc2ccccc2N2CCCCC2)cc1[N+](=O)[O-]` gave T cruzi inh 38.9, CSC inhib inconclusive, HIF activator -0.1, Beta cell apopt 8.5, PfHsp90 yeast 2 -11.1 and SKKanGAS inh -13.0.
`C[C@@H]1CN([C@@H](C)CO)C(=O)c2cccc(NC(=O)Nc3ccccc3)c2O[C@H]1CN(C)C(=O)Nc1cccc2ccccc12` gave Beta cell apopt 1.4 and PfHsp90 yeast 2 15.7.
`O=C(Nc1cccc(-c2csc(Nc3ccc(Cl)cc3)n2)c1)c1ccccc1` gave T cruzi inh 29.6, CSC inhib 7.9, HIF activator 0.1, Beta cell apopt 26.8, PfHsp90 yeast 2 24.6 and SKKanGAS inh 91.4*.
`O=[N+]([O-])c1ccc(C2CCCC/C2=N/OCc2ccc(F)cc2)c([N+](=O)[O-])c1` (centres undefined) gave T cruzi inh 61.0*, CSC inhib 15.1, HIF activator -0.6, Beta cell apopt -2.4, PfHsp90 yeast 2 9.6 and SKKanGAS inh 12.3.
`CCN1C(=O)C(CC(=O)Nc2c(C)cccc2C)Nc2cc(S(=O)(=O)N(C)C)ccc21` (centres undefined) gave T cruzi inh 7.1, CSC inhib -12.8, HIF activator -0.6, Beta cell apopt -4.7, PfHsp90 yeast 2 10.5 and SKKanGAS inh -0.5.
Screening Cn1c(-c2cc(Br)ccc2O)n[nH]c1=S returned T cruzi inh -10.4, CSC inhib -7.3, HIF activator -0.4, Beta cell apopt -8.4, PfHsp90 yeast 2 -1.9 and SKKanGAS inh 67.4*.
Screening C/C(=N\Nc1nc(C)cc(-c2ccccc2)n1)c1ccc(F)cc1 returned T cruzi inh 6.9, CSC inhib 16.8, HIF activator -0.4, Beta cell apopt 78.0*, PfHsp90 yeast 2 -4.8 and SKKanGAS inh -11.5.
COC(C(=O)Nc1ccnn1C1CCN(Cc2nccs2)CC1)c1ccccc1 (centres undefined) was read as T cruzi inh -5.6, CSC inhib -2.0, HIF activator -0.1, PfHsp90 yeast 2 5.1 and SKKanGAS inh 50.9*.
COc1ccc2c(c1)sc1nc(-c3ccccc3)cn12 was read as T cruzi inh 4.6, CSC inhib 91.4*, HIF activator -3.8, Beta cell apopt 34.8, PfHsp90 yeast 2 23.6 and SKKanGAS inh 19.4.
For O=C1c2ccccc2OC2(C=Cc3ccccc3O2)N1Cc1ccccc1 (centres undefined) the results were T cruzi inh 21.2, HIF activator 3.2, Beta cell apopt 14.0, PfHsp90 yeast 2 -2.3 and SKKanGAS inh 40.3.
Screening Nc1c(N(CCC2=CCCCC2)C(=O)CCCOc2ccccc2)c(=O)[nH]c(=O)n1Cc1ccccc1 returned T cruzi inh 15.8, CSC inhib -9.9, HIF activator 0.0, Beta cell apopt -8.7 and SKKanGAS inh 10.6.
Screening CCNc1nc(CSc2ccccc2)nc2sc(C)c(C)c12 returned T cruzi inh 18.7, CSC inhib 42.6, HIF activator 0.3, Beta cell apopt 9.2, PfHsp90 yeast 2 -14.4 and SKKanGAS inh -2.6.
